Assay results reported in ChEMBL document CHEMBL2440018 (J Med Chem, 2013).
Calls of active or inactive are those of the source. The calls are words filed in the database; no cut-off is given here.

Legend:
[1] = target: T1, Matrilysin (Homo sapiens) (UniProt P09237); experiment: Inhibition of human recombinant MMP-7 at 50 uM by fluorescence spectrophotometric analysis relative to control
T1 sequence (whole entry): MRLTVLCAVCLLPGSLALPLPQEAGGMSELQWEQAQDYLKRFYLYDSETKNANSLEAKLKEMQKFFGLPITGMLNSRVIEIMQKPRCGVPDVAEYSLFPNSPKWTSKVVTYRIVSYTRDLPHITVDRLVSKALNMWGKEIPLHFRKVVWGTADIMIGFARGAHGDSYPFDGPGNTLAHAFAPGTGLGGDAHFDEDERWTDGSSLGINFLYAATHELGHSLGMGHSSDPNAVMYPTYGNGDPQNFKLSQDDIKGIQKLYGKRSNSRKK

[2] = target: T2, Matrix metalloproteinase-14 (Homo sapiens, UniProt P50281); experiment: Inhibition of human recombinant MMP-14 catalytic domain using MOCAcPLGLA2pr(Dnp)AR-NH2 as substrate by fluorescence spectrophotometric analysis
[3] = target: MMP-2/MMP-9 (Homo sapiens) (UniProt P08253+P14780); experiment: Selectivity ratio of Ki for human recombinant MMP-9 catalytic domain to Ki for human recombinant MMP-2
Homo sapiens = organism: Homo sapiens; experiment: Selectivity ratio of Ki for human recombinant MMP-8 catalytic domain to Ki for human recombinant MMP-2
[4] = target: T3, Interstitial collagenase (Homo sapiens) (UniProt P03956); experiment: Inhibition of human recombinant MMP-1 catalytic domain at 50 uM by fluorescence spectrophotometric analysis relative to control
T3 sequence (whole entry): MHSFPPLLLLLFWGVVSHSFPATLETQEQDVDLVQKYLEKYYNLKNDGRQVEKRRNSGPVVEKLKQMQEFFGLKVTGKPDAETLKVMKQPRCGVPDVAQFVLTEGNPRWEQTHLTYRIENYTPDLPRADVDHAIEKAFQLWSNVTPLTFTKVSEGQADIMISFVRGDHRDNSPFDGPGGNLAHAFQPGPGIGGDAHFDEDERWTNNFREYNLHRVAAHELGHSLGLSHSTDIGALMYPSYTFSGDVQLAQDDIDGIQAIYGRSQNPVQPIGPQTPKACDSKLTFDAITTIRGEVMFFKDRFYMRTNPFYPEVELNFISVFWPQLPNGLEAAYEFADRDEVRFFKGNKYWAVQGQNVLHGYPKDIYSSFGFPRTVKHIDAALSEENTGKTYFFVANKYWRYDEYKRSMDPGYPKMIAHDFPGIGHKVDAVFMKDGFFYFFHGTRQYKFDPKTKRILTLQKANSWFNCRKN

[5] = target: T4, Matrix metalloproteinase-9 (Homo sapiens, UniProt P14780); experiment: Inhibition of human recombinant MMP-9 catalytic domain using MOCAcPLGLA2pr(Dnp)AR-NH2 as substrate by fluorescence spectrophotometric analysis
T4 sequence (P14780 whole entry, the tested form may be a part): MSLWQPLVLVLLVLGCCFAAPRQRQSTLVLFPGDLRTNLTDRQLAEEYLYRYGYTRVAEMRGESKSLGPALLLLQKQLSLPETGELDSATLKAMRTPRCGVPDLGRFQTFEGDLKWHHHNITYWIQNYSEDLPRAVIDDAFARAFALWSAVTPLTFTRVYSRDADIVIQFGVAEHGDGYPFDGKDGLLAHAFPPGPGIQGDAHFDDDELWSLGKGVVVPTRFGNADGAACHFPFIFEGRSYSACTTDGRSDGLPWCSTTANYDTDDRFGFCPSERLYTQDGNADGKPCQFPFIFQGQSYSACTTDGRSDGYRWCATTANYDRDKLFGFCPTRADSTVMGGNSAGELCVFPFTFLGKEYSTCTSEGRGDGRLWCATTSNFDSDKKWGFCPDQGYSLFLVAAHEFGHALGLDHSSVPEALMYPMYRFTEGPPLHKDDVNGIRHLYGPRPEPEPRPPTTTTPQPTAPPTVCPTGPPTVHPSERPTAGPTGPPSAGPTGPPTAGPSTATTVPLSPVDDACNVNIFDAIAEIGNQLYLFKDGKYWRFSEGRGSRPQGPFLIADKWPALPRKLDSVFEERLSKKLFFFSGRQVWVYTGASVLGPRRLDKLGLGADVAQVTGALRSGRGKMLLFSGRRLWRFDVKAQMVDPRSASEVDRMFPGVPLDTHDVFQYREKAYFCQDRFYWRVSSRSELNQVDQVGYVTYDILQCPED

[6] = target: MMP-2/MMP-14 (Homo sapiens) (UniProt P50281+P08253); experiment: Selectivity ratio of Ki for human recombinant MMP-14 catalytic domain to Ki for human recombinant MMP-2
[7] = target: 72 kDa type IV collagenase (Homo sapiens, UniProt P08253); experiment: Inhibition of human recombinant MMP-2 using MOCAcPLGLA2pr(Dnp)AR-NH2 as substrate by fluorescence spectrophotometric analysis
72 kDa type IV collagenase, sequence (P08253 whole entry, the tested form may be a part): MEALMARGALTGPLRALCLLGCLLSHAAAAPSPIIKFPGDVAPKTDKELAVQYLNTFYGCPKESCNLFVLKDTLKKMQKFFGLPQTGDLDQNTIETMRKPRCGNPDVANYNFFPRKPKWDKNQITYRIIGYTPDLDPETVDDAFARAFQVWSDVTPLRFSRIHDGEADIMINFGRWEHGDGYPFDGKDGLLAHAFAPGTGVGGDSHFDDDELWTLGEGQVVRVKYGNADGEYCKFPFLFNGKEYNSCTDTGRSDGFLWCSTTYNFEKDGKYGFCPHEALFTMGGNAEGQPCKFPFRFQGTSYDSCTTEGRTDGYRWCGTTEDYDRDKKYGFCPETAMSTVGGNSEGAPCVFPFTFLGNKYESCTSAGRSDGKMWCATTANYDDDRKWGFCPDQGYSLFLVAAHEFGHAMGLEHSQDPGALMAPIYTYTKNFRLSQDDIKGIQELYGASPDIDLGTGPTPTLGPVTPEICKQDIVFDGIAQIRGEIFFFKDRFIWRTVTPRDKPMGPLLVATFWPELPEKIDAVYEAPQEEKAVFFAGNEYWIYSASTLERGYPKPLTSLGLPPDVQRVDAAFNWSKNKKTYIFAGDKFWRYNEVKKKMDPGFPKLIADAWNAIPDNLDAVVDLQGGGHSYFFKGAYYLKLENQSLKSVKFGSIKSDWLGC

[8] = target: Stromelysin-1 (Homo sapiens) (UniProt P08254); experiment: Inhibition of human recombinant MMP-3 catalytic domain at 50 uM by fluorescence spectrophotometric analysis relative to control
[9] = Ratio of AUC in brain to plasma in C57Bl/6J mouse at 25 mg/kg, sc; assay type: ADME, organism-based; design: dose 25 mg/kg, route subcutaneous; conditions: brain and plasma, read-out: Ratio AUC
Liver [10] = experiment: Half life in rat liver S9 fraction at 10 uM by reversed-phase UPLC/ESI-MRM analysis; assay type: ADME, subcellular; conditions: s9, 10 µM
Procedure, shortened: (§1)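 Male rat liver S9 (1.0 mg) with 0.5 mM NADPH and 10 µM compound (both final) in 50 mM potassium phosphate, pH 7.4, at 37 °C, sampled over time. Aliquots were stopped with acetonitrile containing internal standard, and the supernatant was run by UPLC/ESI-MRM. Half-lives used first-order kinetics on peak-area ratios to internal standard.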

[11] = target: T2, Matrix metalloproteinase-14; experiment: Inhibition of human recombinant MMP-14 catalytic domain using MOCAcPLGLA2pr(Dnp)AR-NH2 as substrate at 50 uM by fluorescence spectrophotometric analysis relative to control
Brain [12] = experiment: Metabolic stability in C57Bl/6J mouse brain assessed as formation of ND-322 at 25 mg/kg, sc measured at 10 to 300 mins; assay type: ADME, organism-based; design: dose 25 mg/kg, route subcutaneous; conditions: in vivo
Procedure, shortened: (§2)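 Female C57Bl/6J mice (6–8 weeks, 16–19 g) received a single 100 µL sc dose equivalent to 25 mg/kg, in 10% DMSO/25% Tween 80/65% water or 80% propylene glycol/20% DMSO. Terminal heparinised vena cava blood gave plasma, and saline-perfused whole brain was taken; n = 3 per time point. Acetonitrile extracts with internal standard were run by UPLC/ESI-MRM against matrix calibration curves, linear 0.05–5 µM.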

Brain [13] = experiment: Drug uptake in C57Bl/6J mouse brain at 25 mg/kg, sc measured at 10 mins by reversed phase UPLC/ESI-MRM analysis; assay type: ADME, organism-based; design: dose 25 mg/kg, route subcutaneous; conditions: in vivo; procedure, shortened: as §2
[14] = target: T4, Matrix metalloproteinase-9; experiment: Inhibition of human recombinant MMP-9 catalytic domain using MOCAcPLGLA2pr(Dnp)AR-NH2 as substrate at 50 uM by fluorescence spectrophotometric analysis relative to control
Plasma [15] = experiment: AUC (0 to last) in C57Bl/6J mouse plasma at 25 mg/kg, sc; assay type: ADME, organism-based; design: time 0 - last, dose 25 mg/kg, route subcutaneous; conditions: in vivo
Procedure, shortened: (§3)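 Mice were dosed sc once at 25 mg/kg; plasma and perfused brain (n = 3 per time point) were quantified by UPLC/ESI-MRM. AUC0-last came from the mean concentration-time curve by the trapezoidal rule, and AUC0-∞ = AUC0-last + Clast/k. α and β half-lives came from linear regression on the linear portion of the concentration-time data, with t1/2 = ln2/k.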

Plasma [16] = experiment: Metabolic stability in C57Bl/6J mouse plasma assessed as formation of ND-322 at 25 mg/kg, sc measured at 10 to 300 mins; assay type: ADME, organism-based; design: dose 25 mg/kg, route subcutaneous; conditions: in vivo; procedure, shortened: as §2
[17] = Primary phase half life in C57Bl/6J mouse plasma at 25 mg/kg, sc; assay type: ADME, organism-based; design: dose 25 mg/kg, route subcutaneous; conditions: read-out: alphat1/2; procedure, shortened: as §3
Plasma [18] = experiment: AUC (0 to infinity) in C57Bl/6J mouse plasma at 25 mg/kg, sc; assay type: ADME, organism-based; design: time infinity, dose 25 mg/kg, route subcutaneous; conditions: in vivo; procedure, shortened: as §3
Brain [19] = experiment: Elimination half life in C57Bl/6J mouse brain at 25 mg/kg, sc; assay type: ADME, organism-based; design: dose 25 mg/kg, route subcutaneous; conditions: in vivo; procedure, shortened: as §3
Plasma [20] = experiment: Plasma concentration in C57Bl/6J mouse at 25 mg/kg, sc measured at 10 mins by reversed phase UPLC/ESI-MRM analysis; assay type: ADME, organism-based; design: dose 25 mg/kg, route subcutaneous; conditions: in vivo; procedure, shortened: as §2
Brain [21] = experiment: AUC (0 to last) in C57Bl/6J mouse brain at 25 mg/kg, sc; assay type: ADME, organism-based; design: dose 25 mg/kg, route subcutaneous; conditions: in vivo; procedure, shortened: as §3
[22] = Plasma concentration in C57Bl/6J mouse at 25 mg/kg, sc measured at 5 hrs by reversed phase UPLC/ESI-MRM analysis; assay type: ADME, organism-based; design: dose 25 mg/kg, route subcutaneous; procedure, shortened: as §2
Brain [23] = experiment: Drug uptake in C57Bl/6J mouse brain measured per mg of tissue at 25 mg/kg, sc measured at 5 hrs by reversed phase UPLC/ESI-MRM analysis; assay type: ADME, organism-based; design: dose 25 mg/kg, route subcutaneous; conditions: in vivo; procedure, shortened: as §2
Plasma [24] = experiment: Elimination half life in C57Bl/6J mouse plasma at 25 mg/kg, sc; assay type: ADME, organism-based; design: dose 25 mg/kg, route subcutaneous; conditions: in vivo; procedure, shortened: as §3
[25] = Primary phase half life in C57Bl/6J mouse brain at 25 mg/kg, sc; assay type: ADME, organism-based; design: dose 25 mg/kg, route subcutaneous; conditions: read-out: alphat1/2; procedure, shortened: as §3
Brain [26] = experiment: AUC (0 to infinity) in C57Bl/6J mouse brain at 25 mg/kg, sc; assay type: ADME, organism-based; design: time infinity, dose 25 mg/kg, route subcutaneous; conditions: in vivo; procedure, shortened: as §3
Neutrophil collagenase = Neutrophil collagenase (Homo sapiens, UniProt P22894); experiment: Inhibition of human recombinant MMP-8 catalytic domain using […] as substrate by fluorescence spectrophotometric analysis
Neutrophil collagenase, sequence (P22894 whole entry, the tested form may be a part): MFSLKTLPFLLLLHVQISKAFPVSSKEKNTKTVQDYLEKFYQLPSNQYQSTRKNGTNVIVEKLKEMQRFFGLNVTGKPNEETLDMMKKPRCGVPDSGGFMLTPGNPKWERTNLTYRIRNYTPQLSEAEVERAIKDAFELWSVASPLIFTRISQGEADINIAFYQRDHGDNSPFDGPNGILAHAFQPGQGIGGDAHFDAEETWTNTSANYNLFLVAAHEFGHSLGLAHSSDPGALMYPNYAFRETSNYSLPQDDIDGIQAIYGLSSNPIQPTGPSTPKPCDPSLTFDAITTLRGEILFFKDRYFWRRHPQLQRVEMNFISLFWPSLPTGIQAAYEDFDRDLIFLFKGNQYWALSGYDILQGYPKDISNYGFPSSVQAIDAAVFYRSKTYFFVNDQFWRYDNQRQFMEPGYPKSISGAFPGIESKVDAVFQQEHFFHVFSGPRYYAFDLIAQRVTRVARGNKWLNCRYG

Liver [27] = experiment: Primary phase half life in rat liver S9 fraction at 10 uM by reversed-phase UPLC/ESI-MRM analysis; assay type: ADME, subcellular; conditions: s9, 10 µM; procedure, shortened: as §1
Liver [28] = experiment: Elimination half life in rat liver S9 fraction at 10 uM by reversed-phase UPLC/ESI-MRM analysis; assay type: ADME, subcellular; conditions: s9, 10 µM; procedure, shortened: as §1

For `CNC(=O)Oc1ccc(Oc2ccc(S(=O)(=O)CC3CS3)cc2)cc1` (configuration not stated), the inhibition [1] was 6%, the Ki [2] was 12000 nM and the Ratio Ki [3] was 20. It also gave a Ratio Ki (Homo sapiens) of 20, an inhibition [4] of 8% and a Ki [5] of 10000 nM. The Ratio Ki [6] was 20, the Ki [7] was 390 nM and the inhibition [8] was 30%.

`CCNC(=O)Nc1ccc(Oc2ccc(S(=O)(=O)CC3CS3)cc2)cc1` (configuration not stated) showed an inhibition [1] of 7%, a Kp [9] of 0.0738 and a t1/2 (Liver [10]) of 40.7 min. For the same molecule, the inhibition [11] was 17%, the Stability (Brain [12]) was “Stable” and the Ratio Ki [3] was 20. The Drug uptake (Brain [13]) was “Active”, the Ratio Ki (Homo sapiens) was 20 and the inhibition [14] was 28%. For the same molecule, the AUClast (Plasma [15]) was 181 µM·min, the Stability (Plasma [16]) was “Stable” and the inhibition [4] was “inactive”. The half-life [17] was 8.38 min, the AUC (Plasma [18]) was 187 µM·min and the “beta t1/2” value (Brain [19]) was 204 min. For the same molecule, the Drug uptake (Plasma [20]) was “Active”, the AUClast (Brain [21]) was 9.86 pmol·min/mg and the concentration at 5 h [22] was 70.4 nM. For the same molecule, the Drug uptake (Brain [23]) was 0.0133 pmol, the “beta t1/2” value (Plasma [24]) was 61.9 min and the half-life [25] was 18.2 min. It also gave an AUC (Brain [26]) of 13.8 pmol·min/mg, a Ratio Ki [6] of 20 and a Ki [7] of 440 nM. For the same molecule, the Ki (Neutrophil collagenase) was 17000 nM and the inhibition [8] was “inactive”.

For `CC(C)NC(=O)Oc1ccc(Oc2ccc(S(=O)(=O)CC3CS3)cc2)cc1` (configuration not stated), the inhibition [1] was “inactive”, the inhibition [11] was 30% and the Ratio Ki [3] was 20. The Ratio Ki (Homo sapiens) was 20, the inhibition [14] was 22% and the inhibition [4] was “inactive”. The Ratio Ki [6] was 20, the Ki [7] was 690 nM and the inhibition [8] was 3%.

For `Nc1ccc(Oc2ccc(S(=O)(=O)CC3CS3)cc2)cc1` (configuration not stated), the alphat1/2 (Liver [27]) was 14 min and the “beta t1/2” value (Liver [28]) was 59 min.

For `CCOC(=O)Nc1ccc(Oc2ccc(S(=O)(=O)CC3CS3)cc2)cc1` (configuration not stated), the inhibition [1] was “inactive”, the Ki [2] was 1900 nM and the t1/2 (Liver [10]) was 24.8 min. For the same molecule, the inhibition [4] was “inactive”, the Ki [7] was 290 nM and the inhibition [8] was 37%.

With `O=S(=O)(CC1CS1)c1ccc(Oc2ccc(O)cc2)cc1` (configuration not stated) the t1/2 (Liver [10]) was 23.5 min.

For `CCCOC(=O)Oc1ccc(Oc2ccc(S(=O)(=O)CC3CS3)cc2)cc1` (configuration not stated), the inhibition [1] was 10%, the Ki [2] was 2800 nM and the Ratio Ki [3] was 2. The inhibition [4] was “inactive”, the Ki [5] was 1000 nM and the Ki [7] was 310 nM. The inhibition [8] was 29%.

For `CCCOC(=O)Nc1ccc(Oc2ccc(S(=O)(=O)CC3CS3)cc2)cc1` (configuration not stated), the inhibition [1] was “inactive”, the Ki [2] was 2100 nM and the Ratio Ki [3] was 2. For the same molecule, the inhibition [4] was “inactive”, the Ki [5] was 1100 nM and the Ki [7] was 490 nM. The inhibition [8] was 27%.
